Assays:
Caco-2 [1] = test: Induction of human ApoA-1 gene expression in human Caco-2 cells co-transfected with luc-beta-galactosidase after 48 hrs assessed as luciferase activity by luminometer relative to control; format: functional
Summary of the method: (§1)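 Caco-2 cells stably carrying an ApoA-I promoter–luciferase reporter (co-transfected with pRSV-β-galactosidase as transfection control; selected in MEM with 20% calf serum and 0.5 mg/mL G418). Cells seeded, 24 h at 37 °C in 5% CO2, then starved 24 h in 0.5% FBS selection medium. Compounds added at 15 µM in 0.01% DMSO for 48 h. Cells lysed, luciferase read by luminometer and normalized to Bradford protein. Fold induction is taken against untreated cells and against resveratrol, which is run in each experiment.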

Caco-2 [2] = test: Induction of human ApoA-1 gene expression in human Caco-2 cells co-transfected with luc-beta-galactosidase after 48 hrs assessed as luciferase activity by luminometer relative to resveratrol; format: functional; summary of the method: as §1
Caco-2 [3] = test: Cytotoxicity against human Caco-2 cells; format: cell-based
Caco-2 [4] = test: Induction of human ApoA-1 gene expression in human Caco-2 cells co-transfected with luc-beta-galactosidase at 15 uM after 48 hrs assessed as luciferase activity by luminometer relative to control; format: functional; summary of the method: as §1

SMILES | fold change (FC) (Caco-2 [1]) | fold change (FC) (Caco-2 [2]) | Activity (Caco-2 [3]) | fold change (FC) (Caco-2 [4])
O=S(=O)(Nc1ccc(O)cc1)c1ccc(O)cc1 | 1.3 | 0.4 |  | 
Oc1ccc(-c2nnc(-c3cccc(O)c3)o2)cc1 | 3.7 | 0.9 | Non-toxic | 
Oc1cccc(-c2nnc(-c3ccccc3)o2)c1 | 2.2 | 0.6 | Non-toxic | 
OCc1cccc(-c2nnc(-c3ccc(O)cc3)o2)c1 | 1.4 | 0.5 | Non-toxic | 
CC(=O)Nc1cc(O)ccc1/C=C/c1ccc(O)cc1 | 0.9 | 0.3 |  | 
CS(=O)(=O)c1cc(O)ccc1/C=C/c1ccc(O)cc1 | 2 | 0.7 |  | 
O=[N+]([O-])c1cc(O)ccc1/C=C/c1ccc(O)cc1 | 9.4 | 2.8 |  | 
COc1cc(O)ccc1/C=C/c1ccc(O)cc1 | 12.5 | 4.6 |  | 
OCc1cc(O)ccc1/C=C/c1ccc(O)cc1 | 2 | 0.5 |  | 
CN(C)C(=O)c1cc(O)ccc1/C=C/c1ccc(O)cc1 | 1.1 | 0.2 |  | 
Nc1cc(O)ccc1/C=C/c1ccc(O)cc1 | 3.2 | 0.9 |  | 
CCOC(=O)c1cc(/C=C/c2ccc(O)cc2)ccc1O | 1.1 | 0.4 |  | 
NC(=O)c1cc(/C=C/c2ccc(O)cc2)ccc1O | 2.7 | 0.7 |  | 
O=C(Nc1ccccc1)c1ccc(O)cc1 | 1.7 | 0.5 |  | 
O=C(O)c1cc(/C=C/c2ccc(O)cc2)ccc1O | 1.2 | 0.4 |  | 
Oc1ccc(/C=C/c2ccc(O)nc2)cc1 | 1.1 | 0.4 |  | 
Oc1ccc(-c2nnc(-c3ccccc3)o2)cc1 | 1.9 | 0.5 | Non-toxic | 
Oc1ccc(/N=N/c2ccc(O)cc2)cc1 | 3.4 | 1.3 |  | 
O=C(Nc1ccc(O)cc1)c1ccccc1 | 1.7 | 0.6 |  | 
O=C(Nc1ccc(O)cc1)c1ccc(O)cc1 | 1.9 | 0.7 |  | 
Oc1ccc(CCc2ccc(O)cc2)cc1 | 3.9 | 1 |  | 
Oc1ccc(/C=C/c2cc(O)cc(O)c2)cc1 [RESVERATROL] |  |  |  | 2.6
Oc1ccc(/C=C/c2ccc(O)cc2)cc1 [TRANS-4,4'-DIHYDROXYSTILBENE] | 5.1 | 1.6 |  | 

Reference: ChEMBL document CHEMBL1157841, “Stilbene analogs as inducers of apolipoprotein-I transcription” (Eur J Med Chem, 2010)
